In ChEMBL document CHEMBL1151319, “Antiplatelet aggregation constituents from Annona purpurea” (1998):

What was measured:
Parameters in all cases: scale not given: the % may be the effect or the level left
Platelet [1] = experiment: Inhibition of platelet activating factor-induced platelet aggregation in rabbit platelets at 100 ug/mL treated […] before […] challenge relative to control; assay type: functional, Oryctolagus cuniculus
How it was run: (§1)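 Rabbit platelets were preincubated at 37 °C for 3 min with compound at 100 μg/mL, or with 0.5% DMSO as the control, before the inducer was added. Inducers were thrombin 0.1 U/mL, arachidonic acid 100 μM, collagen 10 μg/mL, or PAF. The read-out was % aggregation, with 3–6 replicates.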

Platelet [2] = experiment: Inhibition of collagen-induced platelet aggregation in rabbit platelets at 100 ug/mL treated […] before […] challenge relative to control; assay type: functional, Oryctolagus cuniculus; how it was run: as §1
Platelet [3] = experiment: Inhibition of arachidonic acid-induced platelet aggregation in rabbit platelets at 100 ug/mL treated […] before […] challenge relative to control; assay type: functional, Oryctolagus cuniculus; how it was run: as §1
Platelet [4] = experiment: Inhibition of thrombin-induced platelet aggregation in rabbit platelets at 100 ug/mL treated […] before thrombin challenge relative to control; assay type: functional, Oryctolagus cuniculus; how it was run: as §1
Platelet [5] = experiment: Inhibition of platelet activating factor-induced platelet aggregation in rabbit platelets at 50 ug/mL treated […] before […] challenge relative to control; assay type: functional, Oryctolagus cuniculus
How it was run: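 PAF-induced aggregation of rabbit platelets was run after 3 min preincubation at 37 °C with compound at graded levels or 0.5% DMSO control. PAF is given as 2 ng/mL in the footnote and 2 nM in the column header. Output is % aggregation with n per point.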

Platelet [6] = experiment: Inhibition of platelet activating factor-induced platelet aggregation in rabbit platelets at 5 ug/mL treated 3 mins before platelet activating factor challenge relative to control
Platelet [7] = experiment: Inhibition of platelet activating factor-induced platelet aggregation in rabbit platelets at 10 ug/mL treated 3 mins before platelet activating factor challenge relative to control
Platelet [8] = experiment: Inhibition of platelet activating factor-induced platelet aggregation in rabbit platelets at 20 ug/mL treated 3 mins before platelet activating factor challenge relative to control
Platelet [9] = experiment: Inhibition of arachidonic acid-induced platelet aggregation in rabbit platelets at 20 ug/mL treated 30 mins before […] challenge relative to control; assay type: functional, Oryctolagus cuniculus
Platelet [10] = experiment: Inhibition of arachidonic acid-induced platelet aggregation in rabbit platelets at 50 ug/mL treated 30 mins before […] challenge relative to control; assay type: functional, Oryctolagus cuniculus
Platelet [11] = experiment: Inhibition of arachidonic acid-induced platelet aggregation in rabbit platelets at 10 ug/mL treated 3 mins before arachidonic acid challenge relative to control
Platelet [12] = experiment: Inhibition of thrombin-induced platelet aggregation in rabbit platelets at 50 ug/mL treated 30 mins before thrombin challenge relative to control; assay type: functional, Oryctolagus cuniculus
Platelet [13] = experiment: Inhibition of collagen-induced platelet aggregation in rabbit platelets at 50 ug/mL treated 30 mins before […] challenge relative to control; assay type: functional, Oryctolagus cuniculus
Platelet [14] = experiment: Inhibition of arachidonic acid-induced platelet aggregation in rabbit platelets at 50 ug/mL treated 3 min before arachidonic acid challenge relative to control
Platelet [15] = experiment: Inhibition of arachidonic acid-induced platelet aggregation in rabbit platelets at 5 ug/mL treated 3 mins before arachidonic acid challenge relative to control

Question: What does the source list for `COc1cc2c(O)c3c4c(cc(OC)c(OC)c4c2cc1OC)CCN3C`?
Answer: Activity (Platelet [1]): 0%; Activity (Platelet [2]): 12.7%; Activity (Platelet [3]): 21.8%; Activity (Platelet [4]): 78.8%; Activity (Platelet [5]): 0%; Activity (Platelet [6]): 77.9%; Activity (Platelet [7]): 64.9%; Activity (Platelet [8]): 25.2%

Question: For `COc1cc2c3c(cc4ccccc4c3c1O)N(C)CC2` [DEHYDROLIRINIDINE], which Activity (Platelet [1]) is on record?
Answer: 51.7%

Question: And the Activity (Platelet [2])?
Answer: 0%

Question: And the Activity (Platelet [3])?
Answer: 0%

Question: What about the Activity (Platelet [4]) of the same molecule?
Answer: 86.3%

Question: And the Activity (Platelet [9])?
Answer: 77.6%

Question: What about the Activity (Platelet [10]) of the same molecule?
Answer: 23.8%

Question: And the Activity (Platelet [11])?
Answer: 82.8%

Question: What does the source list for `COc1cc2ccnc3c2c(c1OC)-c1ccccc1C3=O` [LYSICAMINE]?
Answer: Activity (Platelet [12]): 88.9%; Activity (Platelet [5]): 83.7%; Activity (Platelet [13]): 55.2%; Activity (Platelet [10]): 16.3%

Question: What does the source list for `COc1cc2c(cc1OC)-c1c(OC)c(OC)cc3ccnc(c13)C2=O` [OXOGLAUCINE]?
Answer: Activity (Platelet [12]): 87%; Activity (Platelet [5]): 84.4%; Activity (Platelet [13]): 74.4%; Activity (Platelet [14]): 55.8%

Question: Which Activity (Platelet [1]) does the source give for `COc1cc2c(cc1OC)-c1c(OC)c(OC)c(OC)c3ccnc(c13)C2=O` [OXOPURPUREINE] here?
Answer: 87.2%

Question: What about the Activity (Platelet [2]) of the same molecule?
Answer: 53.5%

Question: And the Activity (Platelet [3])?
Answer: 43.7%

Question: With `COc1cc2c(cc1OC)-c1c(OC)c(O)cc3c1[C@H](C2)N(C)CC3` [PREDICENTRINE] as the molecule, how does the Activity (Platelet [1]) read?
Answer: 74%

Question: And the Activity (Platelet [2])?
Answer: 0%

Question: What about the Activity (Platelet [3]) of the same molecule?
Answer: 0%

Question: What about the Activity (Platelet [4]) of the same molecule?
Answer: 88.9%

Question: What about the Activity (Platelet [9]) of the same molecule?
Answer: 83.2%

Question: What about the Activity (Platelet [10]) of the same molecule?
Answer: 62%

Question: Which results are given for `COc1cc2c(cc1OC)-c1c(OC)c(OC)c(O)c3c1[C@@H](C2)N(C)CC3` [THALBAICALIDINE]?
Answer: Activity (Platelet [1]): 73.6%; Activity (Platelet [2]): 0%; Activity (Platelet [3]): 4.2%; Activity (Platelet [4]): 86.3%; Activity (Platelet [9]): 82.2%; Activity (Platelet [10]): 72.2%

Question: For `CNCCc1c(OC)c(OC)c(OC)c2c1ccc1cc(OC)c(OC)cc12` [THALICPUREINE], which Activity (Platelet [1]) is on record?
Answer: 0%

Question: What about the Activity (Platelet [2]) of the same molecule?
Answer: 0%

Question: And the Activity (Platelet [3])?
Answer: 0%

Question: What about the Activity (Platelet [4]) of the same molecule?
Answer: 33.6%

Question: What about the Activity (Platelet [9]) of the same molecule?
Answer: 41.9%

Question: What about the Activity (Platelet [5]) of the same molecule?
Answer: 3.9%

Question: What about the Activity (Platelet [10]) of the same molecule?
Answer: 0%

Question: What about the Activity (Platelet [15]) of the same molecule?
Answer: 83.7%

Question: What about the Activity (Platelet [11]) of the same molecule?
Answer: 74.2%

Question: What about the Activity (Platelet [6]) of the same molecule?
Answer: 82.4%

Question: And the Activity (Platelet [7])?
Answer: 78.8%

Question: And the Activity (Platelet [8])?
Answer: 55.5%
